Screens: PubChem, The Scripps Research Institute Molecular Screening Center
Most compounds without a hit are left out; they make up all but 4.5% or so of the library.
OX1R antag-1: blocks the human orexin 1 receptor | inhibition, % at 6.6 µM | O43613 | AID 485270 | OX1R-expressing cells, FRET antagonist read-out | 1.8% of 330,000 active; in the data active = inhibition mostly above about 38%, no sharp cut-off; inactive = mostly below about 40%
GPR7 antagonist: blocks human GPR7 receptor signaling. P48145. 1.1% of 290,000 active. AID 1861. GPR7-expressing cells, fluorescence antagonist assay. inhibition, % at 4.4 µM; in the data active = inhibition above about 16%, passing the limit was not always enough;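 note: cells stimulated with the agonist NPW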
Target sequence (P48145 whole entry, looked up): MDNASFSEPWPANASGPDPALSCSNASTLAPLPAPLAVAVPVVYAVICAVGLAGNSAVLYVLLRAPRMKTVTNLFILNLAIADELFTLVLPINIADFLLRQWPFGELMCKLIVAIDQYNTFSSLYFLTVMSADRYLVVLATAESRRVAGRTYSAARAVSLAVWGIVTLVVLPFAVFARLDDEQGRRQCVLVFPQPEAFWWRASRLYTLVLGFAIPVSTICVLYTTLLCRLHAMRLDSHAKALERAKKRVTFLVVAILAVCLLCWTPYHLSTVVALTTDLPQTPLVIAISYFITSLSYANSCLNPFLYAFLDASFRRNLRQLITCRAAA
TAAR1 agonist: human TAAR1 agonism. Q96RJ0. activation, % at 3 µM. CHO RD-HGA16 TAAR1, Fluo-8 calcium fluorescence; vehicle wells 0%, saturating PEA agonist 100%. 0.99% of 360,000 active;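 active = activation above the mean activation of all test compounds in the run plus 3 SD, cut at about 38% in these data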
Target sequence (Q96RJ0 whole entry, looked up): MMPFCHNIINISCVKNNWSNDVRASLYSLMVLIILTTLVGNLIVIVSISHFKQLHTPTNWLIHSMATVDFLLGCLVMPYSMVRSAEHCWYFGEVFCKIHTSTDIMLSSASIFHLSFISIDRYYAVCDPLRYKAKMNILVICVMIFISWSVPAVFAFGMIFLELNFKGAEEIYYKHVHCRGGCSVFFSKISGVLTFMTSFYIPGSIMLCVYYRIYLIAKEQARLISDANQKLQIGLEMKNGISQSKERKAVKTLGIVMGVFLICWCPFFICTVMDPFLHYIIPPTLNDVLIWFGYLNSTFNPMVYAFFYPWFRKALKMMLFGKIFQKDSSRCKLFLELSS
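Signal – calcium-sensitive Fluo-8 signal, excitation 470-495, emission 515-575 nm · System – RD-HGA16 (CHO) cells co-expressing Gα16 and hTAAR1 · Incubation – 17-24 h seeding, 75 min 37 °C dye, 30 min RT · Compound dosing – 3 µM single concentration · Repeats – no replicates (n 1)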
TAAR1 antag: human TAAR1 antagonism | Q96RJ0 | CHO RD-HGA16 TAAR1, Fluo-8 calcium fluorescence, antagonist | inhibition, % at 3 µM | 1.5% of 360,000 active | AID 624466;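 active = inhibition above a per-plate cutoff, the mean inhibition of test compounds on that plate plus 3 SD, cut at about 49% in these data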
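System: CHO RD-HGA16 cells bearing hTAAR1. Reagent: EC80 β-phenethylamine stimulus. Schedule: seeding 17-24 h prior, 75-min 37 °C, 30-min RT dye loading. Signal: Fluo-8 intracellular calcium dye fluorescence, real-time kinetic reads. Read-out: % inhibition from peak post-agonist over basal fluorescence ratio. Benchmarks: vehicle wells and EC80 agonist wells. Replicates: n of 1.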
OX1R antag-2: antagonists of human orexin 1 receptor; O43613; CHO/OX1R cells, Fluo-8 calcium fluorescence, orexin A; inhibition, % at 5 µM; 0.43% of 330,000 active; AID 434989;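 active = inhibition above its plate's threshold, mean inhibition of all tested compounds on the plate plus 3 SD, cut at about 37% in these data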
CHO parental Ca: counter-screen: ATP calcium response change in parental CHO cells | parental CHO-K1, ATP-induced calcium, Fluo-8 fluorescence | inhibition, % at 5.6 µM | 0.63% of 330,000 active | AID 463079;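 active = inhibition above that plate's mean sample inhibition plus 3 SD, cut at about 26% in these data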
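Material: parental CHO cells / Compound: single nominal dose of 5.6 µM per compound / Signal: Fluo-8 fluorescence / Replicates: singlicate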
TAAR1 ag conf: human TAAR1 agonism, confirmed | 82% of 2,400 active | shares compounds with TAAR1 agonist | AID 651783 | CHO RD-HGA16 TAAR1, Fluo-8 calcium fluorescence; scaled: DMSO 0%, maximal phenethylamine 100% | activation, % at 3 µM;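 active = activation above a cutoff set at the run's mean compound activation plus 3 SD, cut at about 39% in these data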
Ga16 nonsel ag: counter-screen for TAAR1 agonists: nonselective agonists in parental cells; AID 651787; shares compounds with TAAR1 agonist; 50% of 2,400 active; activation, % at 3 µM; CHO-Ga16 parental, Fluo-8 calcium fluorescence; normalized to maximal ATP response, DMSO zero;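 active = activation above the run cutoff, the mean activation over all tested wells plus 3 SD, cut at about 12% in these data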
TAAR1 desens: counter-screen for human TAAR1 agonists: agonists that desensitize TAAR1. AID 651951. 46% of 2,400 active. CHO RD-HGA16 hTAAR1, Fluo-8 calcium, beta-PEA response inhibition. inhibition, % at 3 µM. shares compounds with TAAR1 agonist;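 active = inhibition above the run cutoff, the mean inhibition of all test compounds plus 3 SD, cut at about 49% in these data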;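 note: beta-PEA stimulus applied at its EC80; loss of beta-PEA calcium signal after compound pretreatment read as receptor desensitization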
Ga16 nonsel ant: nonselective Ga16 antagonist in TAAR1 agonist counter-screen; shares compounds with TAAR1 agonist; CHO-Ga16 ATP-induced calcium, Fluo-8 fluorescence; inhibition, % at 3 µM; 39% of 2,400 active;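 active = inhibition above the plate's mean compound inhibition plus 3 SD, computed per plate, cut at about 22% in these data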
Large screens that a line does not name were inactive (follow-up assays come after a bar, where shown).

CN1CCN(c2nc3cc(C(F)(F)F)ccc3n3cccc23)CC1	TAAR1 agonist 62 (no result: GPR7 antagonist) | TAAR1 ag conf 83 | Ga16 nonsel ag 20 | TAAR1 desens inactive | Ga16 nonsel ant inactive
Cc1c(NC(=O)COC(=O)c2ccc(O)cc2)c(=O)n(-c2ccccc2)n1C	none (no result: GPR7 antagonist)
NS(=O)(=O)c1ccc(NC(=O)CN2CCN(S(=O)(=O)c3ccc(F)cc3)CC2)cc1	none
O=C(O)c1ccc(N/N=C/c2ccc(-c3ccccc3)cc2)cc1	none (no result: OX1R antag-1, OX1R antag-2, CHO parental Ca)
CC1CC(C)CN(C(=O)Nc2ccccc2F)C1 (stereo not drawn)	none
C=CCNCCCCOc1ccc(OCc2ccccc2)cc1	TAAR1 agonist 53 | TAAR1 ag conf 70 | Ga16 nonsel ag 15 | TAAR1 desens inactive | Ga16 nonsel ant inactive
CC1CCc2nc3sc4c(c3c(N)c2C1)CCCC4 (stereo not drawn)	none
O=Cc1ccc(OCC(=O)N2CCc3ccccc32)c(Br)c1	none (no result: OX1R antag-1, GPR7 antagonist, OX1R antag-2, CHO parental Ca)
COc1cccc(-c2c(C(=O)N/N=C(\C)c3ccc(Cl)s3)nnn2-c2nonc2N)c1	TAAR1 agonist 89, TAAR1 antag 59 | TAAR1 ag conf 82 | Ga16 nonsel ag 52 | TAAR1 desens 64 | Ga16 nonsel ant 39
COc1cccc(-c2c(C(=O)N/N=C(\C)c3ccco3)nnn2-c2nonc2N)c1	TAAR1 agonist 115 | TAAR1 ag conf 128 | Ga16 nonsel ag 88 | TAAR1 desens 49 | Ga16 nonsel ant inactive
NNCCc1ccccc1	TAAR1 agonist 75 | TAAR1 ag conf 94 | Ga16 nonsel ag inactive | TAAR1 desens 76 | Ga16 nonsel ant inactive
O=C(NCC(c1ccco1)N1CCc2ccccc2C1)c1ccc(Br)cc1 (stereo not drawn)	TAAR1 agonist 45 (no result: GPR7 antagonist) | TAAR1 ag conf inactive | Ga16 nonsel ag inactive | TAAR1 desens inactive | Ga16 nonsel ant inactive
O=C(CCSc1nnc(-c2ccncc2)o1)Nc1ccc(Cl)cc1	TAAR1 agonist 40 | TAAR1 ag conf 40 | Ga16 nonsel ag inactive | TAAR1 desens inactive | Ga16 nonsel ant inactive
Cc1ccccc1/C(N)=N/OC(=O)c1cccs1	none
O=C(CSc1nc(=O)n2cc(Cl)ccc2n1)NCCc1ccccc1	TAAR1 agonist 50 (no result: GPR7 antagonist) | TAAR1 ag conf 68 | Ga16 nonsel ag inactive | TAAR1 desens inactive | Ga16 nonsel ant inactive
Clc1ccc2c(NCc3cccs3)ncnc2c1	none
Cc1cc(N/N=C/c2cccc(F)c2)nc(NCc2ccccc2)n1	TAAR1 agonist 60 | TAAR1 ag conf 55 | Ga16 nonsel ag inactive | TAAR1 desens inactive | Ga16 nonsel ant inactive
CN(C)S(=O)(=O)c1cccc(C(=O)OCC(=O)NC2CCCc3ccccc32)c1 (stereo not drawn)	none
C=CCOC(=O)C(=O)/C=C/c1coc2ccccc2c1=O	TAAR1 agonist 53 | TAAR1 ag conf inactive | Ga16 nonsel ag 23 | TAAR1 desens inactive | Ga16 nonsel ant inactive
O=C(CSc1nc2nn(-c3ccccc3)c(=O)c-2c2n1CCCCC2)c1ccc(O)c(O)c1	none (no result: GPR7 antagonist, TAAR1 agonist, TAAR1 antag)
NC(Cc1ccccc1)c1csc(Nc2nccc(C(F)(F)F)n2)n1 (stereo not drawn)	TAAR1 agonist 67 (no result: OX1R antag-1, GPR7 antagonist, OX1R antag-2, CHO parental Ca) | TAAR1 ag conf 86 | Ga16 nonsel ag 55 | TAAR1 desens inactive | Ga16 nonsel ant 48
CCCCN(C)C(=O)c1nc2ccccn2c1CN1CCN(c2ncccn2)CC1	none
CC(=O)c1c(C)[nH]c(C(=O)OCC(=O)NC(C)c2ccccc2)c1C (stereo not drawn)	none (no result: OX1R antag-1, GPR7 antagonist, OX1R antag-2, CHO parental Ca)
CCOc1ccccc1N1CC(C(=O)N(Cc2nnc(-c3ccccc3Cl)o2)C2CC2)CC1=O (stereo not drawn)	none (no result: GPR7 antagonist)
Cc1cc(O)c(C(C)C)cc1NC(=O)Nc1ccc([N+](=O)[O-])cc1	none (no result: OX1R antag-1, GPR7 antagonist, OX1R antag-2, CHO parental Ca)
Cc1cc(Cl)nc(Cl)c1C(=O)NCCc1ccccc1	none (no result: GPR7 antagonist, TAAR1 agonist, TAAR1 antag) | Ga16 nonsel ag inactive | Ga16 nonsel ant inactive
CN(C)S(=O)(=O)c1ccc(C(=O)NN2C(=O)NC3(CCCCC3)C2=O)cc1	none (no result: OX1R antag-1, GPR7 antagonist, OX1R antag-2, CHO parental Ca)
COc1cc2nc(/C=C/c3ccc(N(C)C)cc3)sc2cc1SC	TAAR1 agonist 101, TAAR1 antag 52, OX1R antag-2 60, CHO parental Ca 52 | TAAR1 ag conf 46 | Ga16 nonsel ag 93 | TAAR1 desens 67 | Ga16 nonsel ant 87
CC(C)[C@@H]1Cc2[nH][nH]c(=O)c2[C@H](C)O1	none (no result: OX1R antag-1, GPR7 antagonist, OX1R antag-2, CHO parental Ca)
O=C1NC[C@@H](CCCCN2C[C@H](Cc3ccc(O)cc3)N(CCc3ccc(O)cc3)C(=O)C2=O)N(CCc2ccc(O)cc2)C1=O	none (no result: OX1R antag-1, GPR7 antagonist, OX1R antag-2, CHO parental Ca)
CC1(c2ccc(OC(F)F)cc2)NC(=O)N(CC(=O)Nc2cccnc2Cl)C1=O (stereo not drawn)	TAAR1 agonist 129.0, TAAR1 antag 72.6 (no result: GPR7 antagonist) | TAAR1 ag conf 130.9 | Ga16 nonsel ag 86.5 | TAAR1 desens 78.0 | Ga16 nonsel ant 39.5
CC(C)(C)NC(=O)CN(C(=O)CNS(=O)(=O)c1ccc(Cl)cc1)c1ccc2c(c1)OCCO2	TAAR1 agonist 72 | TAAR1 ag conf 100 | Ga16 nonsel ag 45 | TAAR1 desens inactive | Ga16 nonsel ant inactive
CCOC(=O)c1c(C)[nH]c(C)c1S(=O)(=O)N1c2ccccc2CC1C (stereo not drawn)	TAAR1 agonist 49 | TAAR1 ag conf inactive | Ga16 nonsel ag inactive | TAAR1 desens inactive | Ga16 nonsel ant inactive
CN(c1cccc(NC(=O)c2ccc(C(C)(C)C)cc2)c1)S(C)(=O)=O	none
Cc1ccccc1C(=O)N[C@H](C(=O)N1CCC[C@H]1C(=O)NC1CCCC1)c1ccccc1	none (no result: OX1R antag-1, GPR7 antagonist, OX1R antag-2, CHO parental Ca)
NC(=Nc1ccc(Br)cc1)c1ccccc1	TAAR1 agonist 50 | TAAR1 ag conf 55 | Ga16 nonsel ag 27 | TAAR1 desens inactive | Ga16 nonsel ant inactive
